SR-BI DiI inh: blocks mouse SR-BI lipid uptake from DiI-HDL. Q61009. ldlA[mSR-BI] CHO cells, DiI-HDL uptake fluorescence, 3 h. inhibition, % at 12.5 µM. 320,000 tested, 0.96% active. AID 488896;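 active = mean replicate inhibition of at least 70% and a set share of replicates each scoring 70 or more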;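 note: 0% = median of neutral control wells and 100% = median of positive control wells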
Target sequence (Q61009 whole entry, looked up): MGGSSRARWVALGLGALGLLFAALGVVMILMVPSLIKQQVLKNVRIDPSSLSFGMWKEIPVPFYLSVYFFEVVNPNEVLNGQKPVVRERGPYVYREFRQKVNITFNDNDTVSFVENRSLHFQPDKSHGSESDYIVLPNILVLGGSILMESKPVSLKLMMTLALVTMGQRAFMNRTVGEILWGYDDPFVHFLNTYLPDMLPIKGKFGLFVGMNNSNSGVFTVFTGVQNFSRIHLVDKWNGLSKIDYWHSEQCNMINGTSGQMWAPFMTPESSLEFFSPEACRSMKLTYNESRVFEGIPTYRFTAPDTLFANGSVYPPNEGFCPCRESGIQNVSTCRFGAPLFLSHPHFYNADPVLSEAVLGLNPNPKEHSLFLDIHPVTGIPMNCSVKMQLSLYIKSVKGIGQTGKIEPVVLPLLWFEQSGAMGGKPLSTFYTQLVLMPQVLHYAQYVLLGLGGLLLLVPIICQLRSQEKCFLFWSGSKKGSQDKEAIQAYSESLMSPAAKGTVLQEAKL
SR-BI uptake up: SR-BI HDL lipid transfer activation | CHO ldlA[mSR-BI] cells, DiI-HDL uptake fluorescence, 3 h; 100 = double the neutral-control signal | activation, % at 12.5 µM | 320,000 tested, 0.096% active | AID 504775;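 active = mean replicate activation of at least 60% and every replicate at or above 60%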;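 note: 0% = median plate neutral-control signal and 100% = twice that signal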
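Test system: SR-BI-overexpressing, LDLR-lacking CHO cells; Medium: Ham's F12 with 0.5% BSA, HEPES 25 mM, pH 7.4; Schedule: 3 h, 37 °C; Technique: bottom-read fluorescence, 550/595 nm.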
DYRK1A inh: blocks rat Dyrk1A kinase activity; 310,000 tested, 0.43% active; ADP-Glo luminescence, NFATc1 peptide; Q63470; inhibition, % at 12.5 µM;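 note: plate controls were vehicle with enzyme for no effect and no enzyme for full effect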
dFosB act-1: activators of mouse delta FosB homodimer. purified delta FosB, TAMRA-CDK5 oligo fluorescence polarization; percent of positive-control signal above neutral wells. activation, % at 25 µM. 340,000 tested, 0.99% active. AID 493131. P13346;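 active = mean activation above about 17%, with every replicate also reaching it, limit read from the data, passing the limit was not always enough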
CDK5 inh: blocks human CDK5/p35 kinase activity | Q00535+Q15078 | Recombinant CDK5/p35, ADP-Glo luminescence, 60 min | inhibition, % at 10 µM | 330,000 tested, 0.01% active;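 active = highest replicate inhibition of at least 50% and at least 75% of replicates reaching 50%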;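 note: plate controls were DMSO neutral control for no effect and GW8510 at 10 µM for full effect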
NSD2 inh: NSD2 (human) methyltransferase inhibition | O96028 | NSD2 peptide methylation, AlphaScreen, 120 min | inhibition, % at 12.5 µM | 310,000 tested, 0.54% active | AID 743445
dFosB act-2: activators of mouse delta FosB homodimer DNA binding | shares compounds with dFosB act-1 | purified delta FosB, TAMRA-CDK5 oligo fluorescence polarization; normalised: neutral wells 0, positive control 100 | activation, % at 24.9 µM | 2,400 tested, under 10 active | AID 588690;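 active = highest replicate activation at or above 34% and every replicate reaching that threshold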;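 note: higher polarization means more probe DNA bound by delta FosB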
The depositor's hits bear a star; u = inconclusive; x = no result shown. Only some compounds are listed: those with a hit (about 2.5% of all), similar ones and a draw of the others. Cut-off read from the data, not from the text of the source, unless noted: active = inhibition above about 50%; inactive = the rest.

SMILES | SR-BI DiI inh | SR-BI uptake up | DYRK1A inh | dFosB act-1 | CDK5 inh | NSD2 inh | dFosB act-2
Cc1nn(Cc2ccc(Cl)cc2Cl)c(C)c1NC(=O)Cn1nc([N+](=O)[O-])c(Cl)c1C | 54 | -54 | -3 | 44* | 1 | 2 | 1
O=C(NCc1ccco1)C1CCCN(S(=O)(=O)c2ccccc2F)C1 (stereo unspecified) | x | x | x | x | x | -3 | x
O=C(Nc1cccc([N+](=O)[O-])c1)Nc1cnccn1 | -10 | 10 | x | 27* | -3 | -4 | -6
Nc1nc(NCCCN2CCOCC2)nc(Nc2ccc(Cl)cc2)c1[N+](=O)[O-] | x | x | x | x | x | 2 | x
COc1ccc(-n2nnc3c(=O)n(CC(=O)Nc4ccc5c(c4)OCCO5)cnc32)cc1OC | 13 | -13 | -4 | 49* | -1 | -1 | 1
CN1C(=O)c2cccc(N(C)C)c2C1=O | x | x | -2 | 0 | 2 | 0 | x
O=C(c1ccco1)N1CCC(c2nc3ccccc3[nH]2)CC1 | -15 | 15 | 2 | -3 | 1 | -1 | x
CSc1ccccc1-c1ccc2nccn2c1 | x | x | x | x | x | 2 | x
CC(=O)Nc1ccc(NC(=O)CCCCCN2C(=O)c3ccccc3C2=O)cc1 | -22 | 22 | -2 | 25* | 0 | 1 | -1
CC[C@H](C)[C@@H]1NC(=O)c2cc([N+](=O)[O-])cc(F)c2NCCCC[C@@H](C(N)=O)NC(=O)[C@H](CCCCN)NC1=O | -7 | 7 | 2 | 21* | 3 | x | 3
COc1ccccc1-n1c(C)c2c(OC)cccc(=O)c2c1C | 22 | -22 | x | -9 | 0 | 6 | x
Cc1ccc(C)c(Nc2c([N+](=O)[O-])ccc3nonc23)c1 | 31 | -31 | 0 | -4 | -1 | x | x
CCOC(=O)c1c(CNCCN(CC)CC)n(C)c2cc(Br)c(OC)cc12 | -8 | 8 | 1 | 24* | 0 | 27 | u
CCc1ccc(NC(=O)CCCNC(=O)Cn2cnc3sc(C)c(C)c3c2=O)cc1 | x | x | 4 | 32* | 1 | -3 | 0
COc1ccc(-c2cc(C(=O)N=Nc3c(O)[nH]c4ccccc34)[nH]n2)cc1 | x | x | x | x | x | -1 | x
c1cncc(-c2ccc3ncnc(NCc4cccs4)c3c2)c1 | -20 | 20 | 37 | -37 | 2 | x | x
COc1ccc(C)cc1S(=O)(=O)N1CCC2(CC1)OCCN2S(=O)(=O)c1ccccc1 | 1 | -1 | -3 | -9 | -1 | 0 | x
Cc1c(N=C2N=C(NC(=O)Nc3ccc(Cl)cc3)c3ccccc32)c(=O)n(-c2ccccc2)n1C | 19 | -19 | -3 | 38* | 2 | -1 | -30
C=CCn1c(C)cc(-c2csc(NC(=O)C3CCN(c4ncnc5sc(C)c(C)c45)CC3)n2)c1C | 31 | -31 | x | 30* | 1 | 1 | 0
O=C(Nc1ncc(Cc2ccccc2Cl)s1)c1ccc(-c2cccc([N+](=O)[O-])c2)o1 | 33 | -33 | 31 | 22* | -2 | -1 | 4
CCN1CCN(c2cc(C)c3cc(NC(=S)NCCN(C)C)ccc3n2)CC1 | -8 | 8 | 2 | 20* | -6 | 13 | 7
CC(=O)Nc1ccc(NC(=O)Cn2c(=O)n(-c3ccc(F)cc3)c(=O)c3oc4ccccc4c32)cc1 | x | x | -7 | 21* | -4 | -1 | 1
Cc1cc(C)n2nc(SC(C)C(=O)Nc3ccccc3F)nc2n1 (stereo unspecified) | 5 | -5 | x | 3 | 0 | -1 | x
O=S(=O)(c1ccc(OCc2ccc(Br)cc2)cc1)N1CCOCC1 | -6 | 6 | x | 5 | -1 | 0 | x
CCc1ccc2nc(SCC(=O)Nc3ccccc3N3CCOCC3)c(C#N)cc2c1 | x | x | 1 | 24* | 2 | -1 | 5
SMILES | SR-BI DiI inh | SR-BI uptake up | DYRK1A inh | dFosB act-1 | CDK5 inh | NSD2 inh | dFosB act-2
Cc1cc(C)cc(NC(=O)CSc2nc(N)c(NC(=O)c3ccc(Br)o3)c(=O)[nH]2)c1 | -26 | 26 | -5 | 77* | -1 | x | u
Cc1cc(O)c(-c2n[nH]c3c2C(c2cccc(O)c2)N(Cc2cccnc2)C3=O)cc1Cl (stereo unspecified) | -23 | 23 | -1 | 23* | -1 | 2 | 2
CCc1nn(CC(=O)NCCc2ccc(S(N)(=O)=O)cc2)c(=O)c2cc3sccc3n12 | 1 | x | -1 | -4 | 1 | x | x
Cc1ccc(/C=N/NC(=O)c2nnn(-c3nonc3N)c2CN(C)C2CCCCC2)cc1 | 2 | -2 | 1 | 5 | -1 | -2 | x
Nc1[nH]c(C(=O)c2ccccc2)c(-c2ccc(Br)cc2)c1C(=O)N1CCN(CCO)CC1 | x | x | x | x | x | -1 | x
CC(C)NC(=O)C1(C)CCN1CCC(=O)c1ccccc1 (stereo unspecified) | x | x | x | x | x | -1 | x
Cc1cc(NC(=O)c2ccc(COc3ccccc3Cl)o2)no1 | 11 | -11 | -4 | 7 | 0 | 0 | x
CC(=O)c1cn(-c2ccc(Cl)cc2)c(=O)n(Cc2ccc(Br)cc2)c1=O | -11 | 11 | -1 | 27* | 1 | -2 | 1
CC(=O)N1CCN(C(=O)Cn2c(=O)oc3ccccc32)CC1 | -18 | 18 | 0 | 4 | 1 | -1 | x
CCc1ccc(NC(=O)CSc2nc3n[nH]c(C)c3c(=N)n2-c2cccc(OC)c2)cc1 | -123 | 123* | 1 | 42* | -1 | -2 | 0
Cc1ccc(-c2c(C(=O)N/N=C/c3cccs3)nnn2-c2nonc2N)cc1 | 62 | -62 | 3 | -1 | 1 | 0 | x
COc1ccc(C(=O)Nc2nc3ccc4nc(C)sc4c3s2)cc1 | 20 | -20 | 17 | 23* | 0 | x | 3
COc1cc2c(cc1OC)-c1cc(Nc3ccc(F)cc3)nc(=O)n1CC2 | 10 | -10 | 6 | 37* | -1 | 0 | 3
CC(C)C[C@@H](CN1CCCC1CN1C(=S)NC[C@@H]1Cc1ccc(O)cc1)N1C[C@H](Cc2ccccc2)N(CC2CCCCC2)C1=S (stereo partly specified) | 5 | -5 | x | 52* | 0 | x | 1
C[C@H]1CN([C@@H](C)CO)C(=O)c2cc(NC(=O)Nc3cccc4ccccc34)ccc2O[C@@H]1CN(C)Cc1ccc(-c2ccccc2)cc1 | -12 | 12 | x | 38* | 0 | x | 1
COc1ccccc1NC(=O)c1csc2c1CCC(C)C2 (stereo unspecified) | 54 | -54 | 1 | -10 | 2 | -5 | x

Screening results deposited in PubChem BioAssay by Broad Institute.
